The target of data set [1] is T1, Phosphatidylinositol 5-phosphate 4-kinase type-2 alpha (Homo sapiens) (UniProt P48426).
T1 sequence (whole entry): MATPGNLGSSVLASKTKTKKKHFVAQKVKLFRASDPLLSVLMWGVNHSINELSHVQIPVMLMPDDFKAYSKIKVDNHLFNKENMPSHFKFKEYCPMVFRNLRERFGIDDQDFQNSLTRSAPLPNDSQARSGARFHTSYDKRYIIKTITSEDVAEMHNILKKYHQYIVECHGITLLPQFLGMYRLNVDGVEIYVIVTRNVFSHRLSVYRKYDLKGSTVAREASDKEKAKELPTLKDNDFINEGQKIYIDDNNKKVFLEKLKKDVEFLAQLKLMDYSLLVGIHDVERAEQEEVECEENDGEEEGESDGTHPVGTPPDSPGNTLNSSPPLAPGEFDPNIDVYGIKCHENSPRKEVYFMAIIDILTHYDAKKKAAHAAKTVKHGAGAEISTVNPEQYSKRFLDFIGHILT
The data set is described as follows: Inhibition of PIP5K2A in human HeLa cells lysate at 50 uM pre incubated for 15 mins followed by ATP acyl phosphate probe addition and measured after 10 mins by LC-MS/MS analysis relative to control. It is filed as subcellular. The conditions noted are these: time 25.0 min.

A short description of data set [2]: Inhibition of HGK/MINK/TNIK in human HeLa cells lysate at 50 uM pre incubated for 15 mins followed by ADP acyl phosphate probe addition and measured after 10 mins by LC-MS/MS analysis relative to control. The note with it: 25 min, condition cancer.
In data set [3] the target is T2, Serine/threonine-protein kinase TAO2 (Homo sapiens) (UniProt Q9UL54).
T2 sequence (whole entry): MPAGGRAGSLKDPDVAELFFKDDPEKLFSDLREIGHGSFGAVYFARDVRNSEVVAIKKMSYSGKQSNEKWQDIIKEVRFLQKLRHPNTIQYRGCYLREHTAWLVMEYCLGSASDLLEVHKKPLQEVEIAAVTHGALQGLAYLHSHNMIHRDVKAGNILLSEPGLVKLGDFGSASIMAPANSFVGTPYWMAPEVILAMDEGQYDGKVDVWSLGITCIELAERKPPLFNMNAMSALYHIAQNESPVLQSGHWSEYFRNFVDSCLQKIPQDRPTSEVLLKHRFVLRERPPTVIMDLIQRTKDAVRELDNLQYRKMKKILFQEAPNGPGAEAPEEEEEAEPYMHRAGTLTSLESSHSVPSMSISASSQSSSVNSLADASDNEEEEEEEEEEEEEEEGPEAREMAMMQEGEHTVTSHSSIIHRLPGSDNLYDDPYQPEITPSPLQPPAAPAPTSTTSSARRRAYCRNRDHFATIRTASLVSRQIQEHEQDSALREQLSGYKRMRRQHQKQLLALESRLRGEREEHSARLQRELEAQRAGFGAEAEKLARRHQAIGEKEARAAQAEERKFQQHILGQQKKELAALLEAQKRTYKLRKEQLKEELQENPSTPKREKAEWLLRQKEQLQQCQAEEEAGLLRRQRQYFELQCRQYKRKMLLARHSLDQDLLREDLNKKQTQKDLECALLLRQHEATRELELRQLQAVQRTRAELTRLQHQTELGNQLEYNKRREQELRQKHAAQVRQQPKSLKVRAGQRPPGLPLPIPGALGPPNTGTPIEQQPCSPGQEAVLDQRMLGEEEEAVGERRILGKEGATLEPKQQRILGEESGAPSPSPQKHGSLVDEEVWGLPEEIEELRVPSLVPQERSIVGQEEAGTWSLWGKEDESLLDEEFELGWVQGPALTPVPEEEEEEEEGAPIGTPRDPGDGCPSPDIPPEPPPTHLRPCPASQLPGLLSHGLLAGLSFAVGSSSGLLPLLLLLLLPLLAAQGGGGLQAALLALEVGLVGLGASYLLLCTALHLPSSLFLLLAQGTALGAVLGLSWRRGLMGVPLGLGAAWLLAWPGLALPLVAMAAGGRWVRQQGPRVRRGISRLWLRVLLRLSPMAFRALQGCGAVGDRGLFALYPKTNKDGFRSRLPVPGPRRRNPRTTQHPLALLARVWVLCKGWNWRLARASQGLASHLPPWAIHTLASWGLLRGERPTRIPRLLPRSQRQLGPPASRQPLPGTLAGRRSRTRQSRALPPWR
Kind of data set: Inhibition of TAO2 in human HeLa cells lysate at 10 uM pre incubated for 15 mins followed by ATP acyl phosphate probe addition and measured after 10 mins by LC-MS/MS analysis relative to control. It is filed as subcellular. The conditions noted are these: time 25.0 min.

Data set [4] concerns the target Cyclin-dependent kinase 2 (Homo sapiens, UniProt P24941). Kind of data set: Inhibition of CDK2 K1 site in human HeLa cells lysate pre incubated for 15 mins followed by ADP acyl phosphate probe addition and measured after 10 mins by LC-MS/MS analysis. It counts as subcellular. The method in brief: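 KiNativ profiling in HeLa lysate (5 mg/mL total protein). Lysate incubated 15 min with inhibitor at 50, 10, 2, 0.8 or 0 μM. ATP or ADP acylphosphate probe then added (5 μM final) and reacted 10 min. Reaction stopped with urea and analysed by targeted MS, using up to four fragment ions per kinase peptide-probe conjugate. % inhibition taken against untreated lysate. Run in duplicate.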

Data set [5] concerns the target Serine/threonine-protein kinase ULK2 (Homo sapiens, UniProt Q8IYT8). The data set is described as follows: Inhibition of ULK2 in human HeLa cells lysate pre incubated for 15 mins followed by ADP acyl phosphate probe addition and measured after 10 mins by LC-MS/MS analysis. It counts as subcellular.
Data set [6] addresses Ribosomal protein S6 kinase beta-1 (Homo sapiens, UniProt P23443). The data set is described as follows: Inhibition of P70S6K in human HeLa cells lysate pre incubated for 15 mins followed by ATP acyl phosphate probe addition and measured after 10 mins by LC-MS/MS analysis. It is filed as subcellular.
For a further data set, the target named is p38 delta/gamma (Homo sapiens, UniProt O15264+P53778). The data set is described as follows: Inhibition of P38delta/gamma in human HeLa cells lysate pre incubated for 15 mins followed by ATP acyl phosphate probe addition and measured after 10 mins by LC-MS/MS analysis. It is filed as subcellular.
Data set [7] is described as follows: Plasma concentration in Sprague-Dawley rat at 2 mg/kg, po measured after 30 mins by LC-MS/MS analysis. It counts as ADME, organism-based.
For data set [8], the target named is Serine/threonine-protein kinase 3/4 (Homo sapiens, UniProt Q13043+Q13188). Kind of data set: Inhibition of MST1/2 in human HeLa cells lysate pre incubated for 15 mins followed by ADP acyl phosphate probe addition and measured after 10 mins by LC-MS/MS analysis. It is filed as subcellular.

Bounds are passed on as bounds.

As a reminder, the inhibition is the drop in the measured response relative to a control, in per cent. As usually defined, the IC50 is the concentration that gives 50% inhibition. Read a low IC50 as greater potency in that assay.

Serine/threonine-protein kinase ULK2, sequence (Q8IYT8 whole entry): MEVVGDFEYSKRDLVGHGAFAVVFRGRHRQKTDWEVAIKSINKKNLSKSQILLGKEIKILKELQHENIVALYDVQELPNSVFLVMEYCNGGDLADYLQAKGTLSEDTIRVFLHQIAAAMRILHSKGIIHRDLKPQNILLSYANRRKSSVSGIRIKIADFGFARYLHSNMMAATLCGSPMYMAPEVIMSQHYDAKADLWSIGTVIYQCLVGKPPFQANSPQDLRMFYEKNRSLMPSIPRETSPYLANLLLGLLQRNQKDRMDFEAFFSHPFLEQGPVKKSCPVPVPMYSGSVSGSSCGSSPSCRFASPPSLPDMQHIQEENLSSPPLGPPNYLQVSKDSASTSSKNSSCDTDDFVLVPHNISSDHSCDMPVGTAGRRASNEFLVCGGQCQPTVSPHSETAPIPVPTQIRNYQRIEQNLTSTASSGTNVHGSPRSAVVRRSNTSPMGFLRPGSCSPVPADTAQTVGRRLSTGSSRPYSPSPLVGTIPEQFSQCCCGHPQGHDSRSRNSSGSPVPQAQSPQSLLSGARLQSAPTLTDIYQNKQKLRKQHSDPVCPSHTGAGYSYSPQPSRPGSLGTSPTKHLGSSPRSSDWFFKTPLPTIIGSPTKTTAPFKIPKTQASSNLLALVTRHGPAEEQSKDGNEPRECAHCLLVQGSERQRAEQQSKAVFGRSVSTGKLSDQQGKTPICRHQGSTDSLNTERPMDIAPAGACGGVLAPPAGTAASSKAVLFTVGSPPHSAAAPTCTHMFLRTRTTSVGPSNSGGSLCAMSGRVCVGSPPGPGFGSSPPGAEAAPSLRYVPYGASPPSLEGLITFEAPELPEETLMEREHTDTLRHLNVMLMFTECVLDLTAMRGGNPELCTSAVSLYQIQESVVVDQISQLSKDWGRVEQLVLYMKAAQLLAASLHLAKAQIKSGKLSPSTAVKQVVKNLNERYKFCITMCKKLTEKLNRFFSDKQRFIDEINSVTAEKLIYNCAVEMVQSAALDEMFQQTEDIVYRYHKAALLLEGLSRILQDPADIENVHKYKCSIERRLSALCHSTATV
Ribosomal protein S6 kinase beta-1, sequence (P23443 whole entry): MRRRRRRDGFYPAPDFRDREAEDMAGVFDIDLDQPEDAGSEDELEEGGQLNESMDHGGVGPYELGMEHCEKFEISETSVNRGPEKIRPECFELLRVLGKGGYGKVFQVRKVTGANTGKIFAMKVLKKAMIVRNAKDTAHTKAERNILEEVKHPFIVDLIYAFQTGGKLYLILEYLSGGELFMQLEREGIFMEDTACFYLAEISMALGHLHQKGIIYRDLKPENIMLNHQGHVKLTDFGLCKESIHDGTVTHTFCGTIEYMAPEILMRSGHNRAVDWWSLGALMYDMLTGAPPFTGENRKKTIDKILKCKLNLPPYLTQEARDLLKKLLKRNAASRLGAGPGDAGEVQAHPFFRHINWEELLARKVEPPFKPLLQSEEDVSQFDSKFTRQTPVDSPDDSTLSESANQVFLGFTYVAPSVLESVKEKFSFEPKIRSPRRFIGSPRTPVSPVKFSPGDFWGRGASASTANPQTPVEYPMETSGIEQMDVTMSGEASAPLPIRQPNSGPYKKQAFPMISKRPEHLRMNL

Regarding `CCOc1cc(N2CCC(O)CC2)ccc1Nc1ncc2c(n1)N(C)c1ccccc1C(=O)N2C`, the inhibition in [1] is 1%; in data set [3], 3.3%. For the same molecule, the inhibition at 50 µM in data set [2] is -31.5%. Besides, the IC50 (in [4]; in data set [5]; in data set [6]; at p38 delta/gamma; in data set [8]) was over 50 µM each time. In addition, in data set [7], the concentration at 0.5 h was about 500 nM.

Values taken from ChEMBL document CHEMBL5661979, “Pharmacological inhibition of BMK1 suppresses tumor growth through promyelocytic leukemia protein” (Cancer Cell, 2010).
